Test results published in ChEMBL document CHEMBL3045116, “Synthesis and biological evaluation of 2-(5-substituted-1-((diethylamino)methyl)-2-oxoindolin-3-ylidene)-N-substituted-hydrazinecarbothioamides” (Med Chem Res, 2013).

Experiments:
Salmonella typhi = test: Antibacterial activity against Salmonella enterica subsp. enterica serovar Typhi assessed as growth inhibition at 50 ug/ml by cup-plate method (reference value: 8 to 10 mm); format: functional; conditions: read-out: DIZ
Proteus vulgaris = test: Antibacterial activity against Proteus vulgaris assessed as growth inhibition at 50 ug/ml by cup-plate method (reference value: 8 to 10 mm); format: functional; conditions: read-out: DIZ
Escherichia coli = test: Antibacterial activity against Escherichia coli assessed as growth inhibition at 50 ug/ml by cup-plate method (reference value: 8 to 10 mm); format: functional; conditions: read-out: DIZ
Bacillus subtilis = test: Antibacterial activity against Bacillus subtilis assessed as growth inhibition at 50 ug/ml by cup-plate method (reference value: 8 to 10 mm); format: functional; conditions: read-out: DIZ
Klebsiella pneumoniae = test: Antibacterial activity against Klebsiella pneumoniae assessed as growth inhibition at 50 ug/ml by cup-plate method (reference value: 8 to 10 mm); format: functional; conditions: read-out: DIZ
Staphylococcus aureus = test: Antibacterial activity against Staphylococcus aureus assessed as growth inhibition at 50 ug/ml by cup-plate method (reference value: 8 to 10 mm); format: functional; conditions: read-out: DIZ
Influenza B virus = test: Antiviral activity against Influenza B virus infected in MDCK cells assessed as reduction of virus-induced cytopathic effect after 3 days by colorimetric formazan-based MTS assay; format: functional, organism-based; conditions: 72 h
Summary of the method: (§1)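 Confluent cell monolayers were infected with 100 CCID50 of virus, and serial dilutions of compound were added at the time of infection.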

Influenza A virus H3N2 = test: Antiviral activity against Influenza A virus H3N2 infected MDCK cells assessed as reduction of virus-induced cytopathic effect after 3 days by colorimetric formazan-based MTS assay; format: functional, organism-based; conditions: 72 h; summary of the method: as §1
Human alphaherpesvirus 1 [1] = test: Antiviral activity against Human herpesvirus 1 strain KOS infected human HEL cells assessed as reduction of virus-induced cytopathic effect after 3 days by colorimetric formazan-based MTS assay; format: functional, organism-based; conditions: Human alphaherpesvirus 1, KOS, 72 h; summary of the method: as §1
Felid alphaherpesvirus 1 = test: Antiviral activity against Felid herpesvirus 1 infected cat CRFK cells assessed as reduction of virus-induced cytopathic effect after 3 days by colorimetric formazan-based MTS assay; format: functional, organism-based; conditions: Felid alphaherpesvirus 1, CRFK, 72 h
Summary of the method: (§2)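 Cells grown to confluency in 96-well plates ([…], Vero for lines 9–10) were infected with 100 CCID50 of virus, and serial compound dilutions were added at infection. Plates were incubated at 37 °C for 3 days, until complete CPE appeared in untreated virus controls.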

[2] = test system: Feline infectious peritonitis virus; test: Antiviral activity against Feline Infectious peritonitis virus infected cat CRFK cells assessed as reduction of virus-induced cytopathic effect after 3 days by colorimetric formazan-based MTS assay; format: functional, organism-based; conditions: Alphacoronavirus 1, CRFK, 72 h; summary of the method: as §1
[3] = Cytotoxicity against Felis catus (cat) CRFK cells assessed as change in cellular morphology; format: cell-based; conditions: crfk
Summary of the method: (§3)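 Uninfected cells were exposed to compound in parallel with the antiviral cultures. The read-out is the minimum cytotoxic concentration that causes a microscopically detectable alteration of normal cell morphology.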

[4] = Inhibition of beta lactamase assessed as increase in time taken for iodine decolorization relative to control; design: concentration or dose not given beside the values; conditions: concentration not given here
[5] = Inhibition of beta lactamase assessed as time for decolorization of iodine (reference value: 79.5 secs)
CCRF-CEM = test: Cytotoxicity against Homo sapiens (human) CEM cells assessed as growth inhibition after 72 hr by coulter counter analysis; format: functional, cell-based
Summary of the method: (§4)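 Cells in growth medium were allowed to proliferate with variable compound amounts at 37 °C in a humidified CO2 atmosphere. Incubation ran 48 h for L1210, 72 h for CEM and 96 h for HeLa. Cells were then counted with a Coulter counter.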

L1210 = test: Cytotoxicity against Mus musculus (mouse) L1210 cells assessed as growth inhibition after 48 hr by coulter counter analysis; format: functional, cell-based; conditions: L1210, 48 h; summary of the method: as §4
Influenza A virus = test: Antiviral activity against Unidentified Influenza A virus (H1N1) infected MDCK cells assessed as reduction of virus-induced cytopathic effect after 3 days by colorimetric formazan-based MTS assay; format: functional, organism-based; conditions: 72 h; summary of the method: as §1
[6] = (§5) Cytotoxicity against MDCK cells assessed as change in cellular morphology; format: cell-based, Canis lupus familiaris; conditions: dog, MDCK cells; summary of the method: as §3
MDCK = test: as §5; format: cell-based, Canis lupus familiaris; conditions: dog, mdck; summary of the method: as §3
Punta Toro virus = test: Antiviral activity against Punta Toro virus infected in African green monkey Vero cells assessed as reduction of virus-induced cytopathic effect after 3 days by colorimetric formazan-based MTS assay; format: functional, organism-based; conditions: 72 h; summary of the method: as §1
Coxsackievirus B4 [7] = test: Antiviral activity against Human coxsackievirus B4 infected African green monkey Vero cells assessed as reduction of virus-induced cytopathic effect after 3 days by colorimetric formazan-based MTS assay; format: functional, organism-based; conditions: Enterovirus B, 72 h; summary of the method: as §1
Respirovirus muris = test: Antiviral activity against Sendai virus infected African green monkey Vero cells assessed as reduction of virus-induced cytopathic effect after 3 days by colorimetric formazan-based MTS assay; format: functional, organism-based; conditions: 72 h
[8] = test system: Mammalian orthoreovirus 1; test: Antiviral activity against Mammalian orthoreovirus 1 infected African green monkey Vero cells assessed as reduction of virus-induced cytopathic effect after 3 days by colorimetric formazan-based MTS assay; format: functional, organism-based; conditions: Mammalian orthoreovirus 1, Vero, 72 h; summary of the method: as §2
Human respirovirus 3 = test: Antiviral activity against Human parainfluenza virus 3 infected African green monkey Vero cells assessed as reduction of virus-induced cytopathic effect after 3 days by colorimetric formazan-based MTS assay; format: functional, organism-based; conditions: Human respirovirus 3, Vero, 72 h; summary of the method: as §2
[9] = Cytotoxicity against Chlorocebus aethiops (African green monkey) Vero cells assessed as change in cellular morphology; format: cell-based; conditions: chlorocebus sabaeus
[10] = test system: Respiratory syncytial virus; test: Antiviral activity against Respiratory syncytial virus infected human HeLa cells assessed as reduction of virus-induced cytopathic effect after 3 days by colorimetric formazan-based MTS assay; format: functional, organism-based; conditions: 72 h; summary of the method: as §1
[11] = test system: Vesicular stomatitis virus; test: Antiviral activity against Vesicular stomatitis virus infected human HeLa cells assessed as reduction of virus-induced cytopathic effect after 3 days by colorimetric formazan-based MTS assay; format: functional, organism-based; conditions: 72 h; summary of the method: as §1
Coxsackievirus B4 [12] = test: Antiviral activity against Human coxsackievirus B4 infected human HeLa cells assessed as reduction of virus-induced cytopathic effect after 3 days by colorimetric formazan-based MTS assay; format: functional, organism-based; conditions: Enterovirus B, 72 h; summary of the method: as §1
[13] = (§6) Cytotoxicity against Homo sapiens (human) HeLa cells assessed as change in cellular morphology; format: cell-based; conditions: HeLa cells; summary of the method: as §3
HeLa = test: as §6; format: cell-based; conditions: hela; summary of the method: as §3
Human alphaherpesvirus 1 [14] = test: Antiviral activity against acyclovir-resistant thymidine kinase negative Human herpesvirus 1 strain KOS infected human HEL cells assessed as reduction of virus-induced cytopathic effect after 3 days by colorimetric formazan-based MTS assay; format: functional, organism-based; conditions: Human alphaherpesvirus 1, KOS, 72 h; summary of the method: as §1
[15] = test system: Vesicular stomatitis virus; test: Antiviral activity against Vesicular stomatitis virus infected human HEL cells assessed as reduction of virus-induced cytopathic effect after 3 days by colorimetric formazan-based MTS assay; format: functional, organism-based; conditions: 72 h; summary of the method: as §1
Vaccinia virus = test: Antiviral activity against Vaccinia virus infected human HEL cells assessed as reduction of virus-induced cytopathic effect after 3 days by colorimetric formazan-based MTS assay; format: functional, organism-based; conditions: Orthopoxvirus vaccinia, 72 h; summary of the method: as §1
Human alphaherpesvirus 2 = test: Antiviral activity against Human herpesvirus 2 strain G infected human HEL cells assessed as reduction of virus-induced cytopathic effect after 3 days by colorimetric formazan-based MTS assay; format: functional, organism-based; conditions: Human alphaherpesvirus 2, strain G, 72 h; summary of the method: as §1
[16] = Cytotoxicity against Homo sapiens (human) HEL cells assessed as change in cellular morphology; format: cell-based
Candida albicans = test: Antifungal activity against Candida albicans assessed as growth inhibition at 50 ug/ml by cup-plate method (reference value: 8 to 10 mm); format: functional; conditions: read-out: DIZ
Aspergillus niger = test: Antifungal activity against Aspergillus niger assessed as growth inhibition at 50 ug/ml by cup-plate method (reference value: 8 to 10 mm); format: functional; conditions: read-out: DIZ

Compound	zone of inhibition at 50 µg/mL (Salmonella typhi) [mm]	zone of inhibition at 50 µg/mL (Proteus vulgaris) [mm]	zone of inhibition at 50 µg/mL (Escherichia coli) [mm]	zone of inhibition at 50 µg/mL (Bacillus subtilis) [mm]	zone of inhibition at 50 µg/mL (Klebsiella pneumoniae) [mm]	zone of inhibition at 50 µg/mL (Staphylococcus aureus) [mm]	EC50 (Influenza B virus) [µM]	EC50 (Influenza A virus H3N2) [µM]	EC50 (Human alphaherpesvirus 1 [1]) [µM]	EC50 (Felid alphaherpesvirus 1) [µM]	EC50 [2] [µM]	EC50 (Influenza A virus) [µM]	MCC [6] [µM]	CC50 (MDCK) [µM]	EC50 (Human alphaherpesvirus 1 [14]) [µM]	EC50 [15] [µM]	EC50 (Human alphaherpesvirus 2) [µM]	MCC [16] [µM]	zone of inhibition at 50 µg/mL (Candida albicans) [mm]	zone of inhibition at 50 µg/mL (Aspergillus niger) [mm]	also measured
CC1COc2c(N3CCN(C)CC3)c(F)cc3c(=O)c(C(=O)O)cn1c23 (centres undefined) [OFLOXACIN]	31	31	31	31	31	31															
CCN(CC)CN1C(=O)/C(=N/NC(N)=S)c2cc(Cl)ccc21	11	11	11	11	11	21	> 20	> 20	> 100	> 100	> 100	> 20	100	78.3	> 100	> 100	> 100	> 100	11	11	CC50 [3]: > 100 µM; inhibition [4]: 34.6%; TIME [5]: 0.0338 h; IC50 (CCRF-CEM): 71 µM; IC50 (L1210): 148 µM; EC50 (Punta Toro virus): > 100 µM; EC50 (Coxsackievirus B4 [7]): > 100 µM; EC50 (Respirovirus muris): > 100 µM; EC50 [8]: > 100 µM; EC50 (Human respirovirus 3): > 100 µM; MCC [9]: > 100 µM; EC50 [10]: > 100 µM; EC50 [11]: > 100 µM; EC50 (Coxsackievirus B4 [12]): > 100 µM; MCC [13]: > 100 µM; CC50 (HeLa): > 100 µM; EC50 (Vaccinia virus): 20 µM
CCN(CC)CN1C(=O)/C(=N/NC(=S)Nc2ccccc2)c2cc(Cl)ccc21	11	21	11	11	11	11	> 0.8	> 0.8	> 20	> 4	> 4	> 0.8	≥ 0.8	3	> 20	> 20	> 20	100	21	11	CC50 [3]: 6.9 µM; inhibition [4]: 49.2%; TIME [5]: 0.0434 h; IC50 (CCRF-CEM): 40 µM; IC50 (L1210): 49 µM; EC50 (Punta Toro virus): > 20 µM; EC50 (Coxsackievirus B4 [7]): > 20 µM; EC50 (Respirovirus muris): > 20 µM; EC50 [8]: > 20 µM; EC50 (Human respirovirus 3): > 20 µM; MCC [9]: 100 µM; EC50 [10]: > 20 µM; EC50 [11]: > 20 µM; EC50 (Coxsackievirus B4 [12]): > 20 µM; MCC [13]: ≥ 20 µM; CC50 (HeLa): 13.5 µM; EC50 (Vaccinia virus): > 20 µM
Nc1ccn(C[C@@H](CO)OCP(=O)(O)O)c(=O)n1 [CIDOFOVIR]									5						6	> 250	1.5	> 250			
CCN(CC)CN1C(=O)/C(=N/NC(=S)Nc2ccc(OC)cc2)c2ccccc21	21	21	11	11	11	11	> 0.8	> 0.8	> 20	> 0.8	> 0.8	> 0.8	4	9.2	> 20	> 20	> 20	100	11	11	CC50 [3]: 3.5 µM; inhibition [4]: 35.7%; TIME [5]: 0.0343 h; IC50 (CCRF-CEM): 1.9 µM; IC50 (L1210): 2.4 µM; EC50 (Punta Toro virus): > 0.8 µM; EC50 (Coxsackievirus B4 [7]): > 0.8 µM; EC50 (Respirovirus muris): > 0.8 µM; EC50 [8]: > 0.8 µM; EC50 (Human respirovirus 3): > 0.8 µM; MCC [9]: 4 µM; EC50 [10]: > 4 µM; EC50 [11]: > 4 µM; EC50 (Coxsackievirus B4 [12]): > 4 µM; MCC [13]: ≥ 4 µM; CC50 (HeLa): > 100 µM; EC50 (Vaccinia virus): > 20 µM
NC12CC3CC(CC(C3)C1)C2 [AMANTADINE]							> 500	1.5				65.5	> 500	> 500							
OC(Cn1cncn1)(Cn1cncn1)c1ccc(F)cc1F [FLUCONAZOLE]																			31	31	
